Experiment [1] concerns Staphylococcus aureus. The experiment in a line: Antibacterial activity against Staphylococcus aureus IP 8203 after 24 hrs by agar dilution method. It counts as functional. An outline of the steps: (§1)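 MIC by microplate titration in agar medium (agar dilution). Compounds dissolved in DMSO. Incubation at 37° for 24 h (the 24 h/37° conditions are stated for the bioguiding agar diffusion test against S. aureus 209 P).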
On the technique in general: In agar dilution, organisms are placed on agar that contains the substance at set levels.

In experiment [2] the test system is Staphylococcus aureus. The experiment in a line: Antibacterial activity against Staphylococcus aureus 209P ATCC 6538 after 24 hrs by agar dilution method. It counts as functional. In a few lines: as §1
Experiment [3] concerns Staphylococcus aureus. The experiment is described as follows: Antibacterial activity against Staphylococcus aureus ATCC 25923 after 24 hrs by agar dilution method. The class given is functional. The following applies: ATCC 25923, 24 h. An outline of the steps: as §1
Experiment [4] deals with Staphylococcus aureus. The experiment in a line: Antibacterial activity against Staphylococcus aureus V. de G. 26109 after 24 hrs by agar dilution method. It counts as functional. In a few lines:
as §1

For experiment [5], the system named is Staphylococcus aureus. The experiment is described as follows: Antibacterial activity against Staphylococcus aureus Duc after 24 hrs by agar dilution method. It counts as functional. An outline of the steps:
as §1

In experiment [6] the test system is Staphylococcus aureus. The experiment in a line: Antibacterial activity against Staphylococcus aureus Duchaussoy after 24 hrs by agar dilution method. It counts as functional. In a few lines:
as §1

Another experiment concerns Streptococcus. The experiment is described as follows: Antibacterial activity against Streptococcus A Dig 7 after 24 hrs by agar dilution method. It counts as functional. An outline of the steps: as §1
The test system of experiment [7] is Streptococcus pneumoniae. The experiment in a line: Antibacterial activity against Streptococcus pneumoniae 4314-03 after 24 hrs by agar dilution method. It counts as functional. An outline of the steps: as §1
For experiment [8], the system named is Streptococcus pneumoniae. The experiment is described as follows: Antibacterial activity against Streptococcus pneumoniae 6254.013 after 24 hrs by agar dilution method. The class given is functional. An outline of the steps: as §1
Experiment [9] relates to Streptococcus pneumoniae. The experiment is described as follows: Antibacterial activity against Streptococcus pneumoniae 6176-23F after 24 hrs by agar dilution method. The class given is functional. In a few lines: as §1
A further experiment deals with Enterococcus faecalis. The experiment in a line: Antibacterial activity against Enterococcus faecalis ATCC 29212 after 24 hrs by agar dilution method. It counts as functional. The following applies: ATCC 29212, 24 h. An outline of the steps: as §1
Another experiment relates to Enterococcus faecium. The experiment is described as follows: Antibacterial activity against Enterococcus faecium ATCC 19581 after 24 hrs by agar dilution method. The class given is functional. The following applies: ATCC 19581, 24 h. In a few lines:
as §1

For experiment [10], the system named is Escherichia coli. The experiment is described as follows: Antibacterial activity against Escherichia coli NIHJ-JC2 after 24 hrs by agar dilution method. The class given is functional. In a few lines: as §1
Experiment [11] relates to Escherichia coli. The experiment in a line: Antibacterial activity against Escherichia coli V 2019 after 24 hrs by agar dilution method. The class given is functional. In a few lines: as §1
The test system of another experiment is Salmonella typhimurium. The experiment is described as follows: Antibacterial activity against Salmonella Typhimurium IPL after 24 hrs by agar dilution method. The conditions noted are these: Salmonella enterica. The class given is functional, Salmonella enterica subsp. enterica serovar Typhimurium. An outline of the steps:
as §1

For the next experiment, the system named is Klebsiella pneumoniae. The experiment is described as follows: Antibacterial activity against Klebsiella pneumoniae IP 7824 caroli after 24 hrs by agar dilution method. The class given is functional. An outline of the steps: as §1
The next experiment has as its system Klebsiella aerogenes. The experiment in a line: Antibacterial activity against Enterobacter aerogenes HM12 after 24 hrs by agar dilution method. It counts as functional. An outline of the steps: as §1
In another experiment the test system is Serratia marcescens. The experiment is described as follows: Antibacterial activity against Serratia marcescens Guilpin 759 after 24 hrs by agar dilution method. It counts as functional. In a few lines:
as §1

Another experiment concerns Pseudomonas aeruginosa. The experiment is described as follows: Antibacterial activity against Pseudomonas aeruginosa IPA 237 after 24 hrs by agar dilution method. It counts as functional. An outline of the steps: as §1
For experiment [12], the system named is Nucleic Acid. The experiment is described as follows: Induction of phiX174 replicative form 1 template DNA cleavage at 48 ug after 1 hr by propidium iodide staining. The class given is nucleic-acid assay. In a few lines: (§2)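 Reaction at pH 7.5, 15 µl final, with 50 mM sodium cacodylate, 100 ng ΦX174 RF I DNA and CuSO4 120 µM plus sample (24 or 48 µg). Incubated 1 h at 25°, stopped with EDTA. Run on 0.8% agarose at 80 V for 1.5 h in Tris-borate pH 8.0. Stained with propidium iodide 0.5 µg/ml; form II DNA scored.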

Experiment [13] relates to Nucleic Acid. The experiment in a line: Induction of phiX174 replicative form 1 template DNA cleavage at 24 ug after 1 hr by propidium iodide staining. It counts as nucleic-acid assay. An outline of the steps: as §2

The results in this text go back to ChEMBL document CHEMBL1147377, “Knerachelins A and B, antibacterial phenylacylphenols from Knema furfuracea” (1993).

Values after ≈ are worked out from the molar mass of the structure shown. Active and inactive are the calls of the source. The calls are words filed in the database; no cut-off is given here. Some results are limits rather than exact numbers.

For orientation: MIC means the lowest concentration found to suppress growth.

As to `COc1cc(O)c(C(=O)CCCCc2ccccc2)c(O)c1` [KNERACHELIN A], the minimum inhibitory concentration (MIC) against Staphylococcus aureus [1], with Staphylococcus aureus [2], with Staphylococcus aureus [3], in the experiment with Staphylococcus aureus [4], in the experiment with Staphylococcus aureus [5] and in the experiment on Staphylococcus aureus [6] was 8 µg/mL (≈ 26.6 µM) each time. Besides, the minimum inhibitory concentration (MIC) in the experiment with Streptococcus was 8 µg/mL (≈ 26.6 µM); against Streptococcus pneumoniae [7], 8 µg/mL (≈ 26.6 µM); in the experiment with Streptococcus pneumoniae [8], 8 µg/mL (≈ 26.6 µM); against Streptococcus pneumoniae [9] it was 8 µg/mL (≈ 26.6 µM); with Enterococcus faecalis it was 32 µg/mL (≈ 107 µM); in the experiment with Enterococcus faecium, 32 µg/mL (≈ 107 µM). In addition, the MIC with Escherichia coli [10], against Escherichia coli [11], with Salmonella typhimurium, against Klebsiella pneumoniae, in the experiment with Klebsiella aerogenes and against Serratia marcescens was more than 128 µg/mL in each case. In the experiment with Pseudomonas aeruginosa, this compound displayed an MIC of more than 128 µg/mL. The result with Nucleic Acid [12] was inactive.
Turning to `O=C(CCCCc1ccccc1)c1c(O)cccc1O` [KNERACHELIN B], the MIC against Staphylococcus aureus [1], against Staphylococcus aureus [2], in the experiment on Staphylococcus aureus [3], against Staphylococcus aureus [4], against Staphylococcus aureus [5] and in the experiment on Staphylococcus aureus [6] was 4 µg/mL (≈ 14.8 µM) each time. The minimum inhibitory concentration (MIC) against Streptococcus was 4 µg/mL (≈ 14.8 µM); in the experiment with Streptococcus pneumoniae [7], 8 µg/mL (≈ 29.6 µM); in the experiment with Streptococcus pneumoniae [8] it was 8 µg/mL (≈ 29.6 µM); in the experiment on Streptococcus pneumoniae [9], 8 µg/mL (≈ 29.6 µM); against Enterococcus faecalis it was 16 µg/mL (≈ 59.2 µM); in the experiment on Enterococcus faecium it was 16 µg/mL (≈ 59.2 µM). Further, the minimal inhibitory concentration (MIC) in the experiment with Escherichia coli [10], with Escherichia coli [11], in the experiment on Salmonella typhimurium, against Klebsiella pneumoniae, in the experiment on Klebsiella aerogenes and with Serratia marcescens was more than 128 µg/mL in each case. Further, in the experiment with Pseudomonas aeruginosa, the MIC is more than 128 µg/mL. For the same compound, the outcome with Nucleic Acid [13] was inactive.
